Experimental data of several laboratories.
Lines come from different studies, so protocols differ.
JAK2: Tyrosine-protein kinase JAK2 (JAK2, Homo sapiens, UniProt O60674)
JAK2 JH1: Tyrosine-protein kinase JAK2, JH1 (JAK2, Homo sapiens, UniProt O60674)

COc1cc2nccc(Oc3ccc(NC(=O)c4c5n(n(-c6ccc(F)cc6)c4=O)CCCC5)cc3)c2cc1OC  inhibition (JAK2; enzyme activity; inhibitor; 0.1 µM): 10%
CCCS(=O)(=O)Nc1ccc(F)c(C(=O)c2c[nH]c3ncc(-c4ccc(Cl)cc4)cc23)c1F  inhibition (JAK2 JH1; enzyme activity; inhibitor; 1 µM): < 10%
C[C@H]1CCN(c2nccc(-c3cnn4ncccc34)n2)C1  remaining signal (JAK2 JH1; cell-free assay; 1 µM): 70%
CN([C@@H]1CCc2c(CC(=O)O)c3cc(S(C)(=O)=O)ccc3n2C1)S(=O)(=O)c1ccc(F)cc1  remaining binding (JAK2 JH1; cell-free assay; competition with immobilised ligand; 1 µM): 100%
CN1CC(Oc2cnc(C#N)cc2-c2ccn3nc(NC(=O)C4CC4)cc3c2)C1  inhibition (JAK2; enzyme activity; inhibitor; 1 µM): -20%
Nc1nc(Nc2ccc(S(N)(=O)=O)cc2)nn1C(=O)c1c(F)cccc1F  remaining signal (JAK2; cell-free assay; 0.5 µM): 19.2%
CS(=O)(=O)c1cc(C2(NC(=O)c3cncc4c3cnn4-c3ccc(F)cc3)CC2)ccn1  remaining binding (JAK2 JH1; cell-free assay; competition with immobilised ligand; 1 µM): 100%
O=C1Nc2ccc(Cl)cc2C1=Cc1cc(Cl)c(O)c(Cl)c1  remaining signal (JAK2; cell-free assay; 0.5 µM): 91.1%
NS(=O)(=O)c1cc(NC(=O)C2(c3ccccc3Cl)CC2)ccc1Oc1cccc(Cl)c1  remaining binding (JAK2 JH1; cell-free assay; competition with immobilised ligand; 1 µM): 100%
Cc1nn(CC(F)(F)F)cc1Nc1ncc(C2CC2)c(NCCCNC(=O)C2CCC2)n1  remaining activity (JAK2; enzyme activity; inhibitor; radiometric; 1 µM): 99%
COc1cc2ncnc(Nc3ccc(Oc4ccccc4)c(C)c3C)c2cc1OC  inhibition (Tyrosine-protein kinase JAK2, JH1 (JAK2, Homo sapiens, UniProt O60674, V617F); enzyme activity; inhibitor; 1 µM): -4%
O=C(CSc1nc2nccnc2c(=O)n1CCc1ccccc1)Nc1nccs1  inhibition (JAK2 JH1; enzyme activity; inhibitor; 10 µM): 2%
COc1cc2ncnc(Nc3ccc(Oc4ccccc4)cc3C)c2cc1OC  inhibition (JAK2; enzyme activity; inhibitor; 1 µM): -6%
Cc1c[nH]c2nccc(Oc3c(F)cc(Nc4cc(Cl)nc(N)n4)cc3F)c12  remaining binding (JAK2 JH1; cell-free assay; competition with immobilised ligand; 0.1 µM): 75%
Cc1cc(NC(=O)c2cccc3cc(-c4cccc5[nH]nc(N)c45)ccc23)ccc1F  activity vs control (JAK2; enzyme activity; inhibitor; 0.1 µM): 78%
Cc1nn(CC(F)(F)F)cc1Nc1ncc(Br)c(NCCc2cnc[nH]2)n1  remaining activity (JAK2; enzyme activity; inhibitor; radiometric; 1 µM): 106%
CCS(=O)(=O)c1cc2cc(C[C@](O)(CC(C)(C)c3ccc(F)cc3C(N)=O)C(F)(F)F)[nH]c2cn1  remaining binding (JAK2 JH1; cell-free assay; competition with immobilised ligand; 1 µM): 53%
Cc1nn(CC(F)(F)F)cc1Nc1ncc(Br)c(NCCCNC(=O)C2CCC2)n1  remaining activity (JAK2; enzyme activity; inhibitor; radiometric; 1 µM): 67%
C[C@@]1(Cc2ccc(C#N)cc2)C(=O)N(c2cc(Cl)cc(Cl)c2)c2ncc(C(=O)NC3(c4nc(C5CCC5)no4)CC3)n21  remaining binding (JAK2 JH1; cell-free assay; competition with immobilised ligand; 1 µM): 100%
